Measured values taken from ChEMBL document CHEMBL1817548, “Epigenetic profiling of the antitumor natural product psammaplin A and its analogues” (Bioorg Med Chem, 2011).
Calls of active or inactive are those of the source. The calls are words filed in the database; no cut-off is given here.

Columns and labels:
[1] = Inhibition of DNMT in cell-free system
[2] = test system: U-937; assay: Induction of human U937 cell differentiation into granulocytes assessed as expression of CD11c marker on cell membrane at 5 uM after 30 to 40 hrs by PI staining based FACS analysis; format: functional
Summary of the method: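 After 5 µM treatment, U937 cells were stained with PE-conjugated anti-CD11c; controls got PE mouse IgG1, 30 min at 4 °C in the dark. Cells were washed and taken up in PBS with propidium iodide (0.25 µg/mL), then read by FACS. Result is percent CD11c-positive/PI-negative cells, mean of independent quadruplicates.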

[3] = test system: U-937; assay: Induction of apoptosis in human U937 cells assessed as caspase 3 activation at 5 uM after 30 hrs by FACS analysis; format: functional
Summary of the method: (§1)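 Caspase 3 activity was read in living U937 cells after 5 µM exposure. About 1×10^6 cells were washed twice in cold PBS and loaded 1 h on ice with cell-permeable fluorescent substrate FAM-DEVD-FMK. After washing, cells were analysed by FACS. Runs were in duplicate; values are mean ± SD.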

[4] = molecular target: CREB-binding protein/Histone acetyltransferase p300 (Homo sapiens) (UniProt Q09472+Q92793); assay: Inhibition of recombinant human p300/CBP using [3H]-acetyl CoA at 50 uM after 2 hrs by scintillation counting relative to control; format: protein assay
Summary of the method: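 CBP fragment (aa 1098–1877) expressed in E. coli BL21 and affinity-purified (1 µg) was incubated in HAT buffer with histone H4 peptide (aa 2–24, 10 µg) and 20 µM acetyl CoA carrying 0.5 µCi/mL [³H]-acetyl CoA, compound at 50 µM, for 2 h at 37 °C. Samples were spotted on P81 paper in triplicate, washed in TCA and acetone, and counted. Output is percent of untreated control.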

[5] = molecular target: T1, NAD-dependent protein deacetylase sirtuin-1 (Homo sapiens) (UniProt Q96EB6); assay: Inhibition of recombinant human SIRT1 lysine deacetylase activity at 50 uM after 60 mins by fluorimetry relative to control
T1 sequence (whole entry): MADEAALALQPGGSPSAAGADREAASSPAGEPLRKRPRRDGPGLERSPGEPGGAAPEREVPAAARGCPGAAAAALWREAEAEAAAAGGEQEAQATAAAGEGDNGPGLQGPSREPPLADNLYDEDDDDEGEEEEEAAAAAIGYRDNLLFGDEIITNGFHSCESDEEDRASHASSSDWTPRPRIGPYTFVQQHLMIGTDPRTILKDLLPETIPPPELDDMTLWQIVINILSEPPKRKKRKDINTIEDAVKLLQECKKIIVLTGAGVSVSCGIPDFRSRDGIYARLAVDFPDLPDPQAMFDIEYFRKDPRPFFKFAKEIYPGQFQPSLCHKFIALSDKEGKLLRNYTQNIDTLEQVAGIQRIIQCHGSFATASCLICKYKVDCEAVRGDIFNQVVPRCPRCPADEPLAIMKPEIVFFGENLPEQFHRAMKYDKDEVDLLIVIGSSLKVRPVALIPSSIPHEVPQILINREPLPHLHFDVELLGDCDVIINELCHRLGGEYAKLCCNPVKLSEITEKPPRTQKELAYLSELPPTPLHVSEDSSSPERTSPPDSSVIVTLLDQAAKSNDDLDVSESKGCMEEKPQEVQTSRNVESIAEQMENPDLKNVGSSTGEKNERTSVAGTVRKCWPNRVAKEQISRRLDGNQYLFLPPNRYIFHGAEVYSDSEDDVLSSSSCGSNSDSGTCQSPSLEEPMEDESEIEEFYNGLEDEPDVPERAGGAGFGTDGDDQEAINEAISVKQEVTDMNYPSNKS
Summary of the method: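 Human SIRT1 expressed in E. coli BL21 and affinity-purified (1 µg) was reacted with acetylated p53 peptide (aa 379–382), 1 mM DTT and 200 µM NAD⁺, with compound at 50 µM, 60 min at 37 °C. Fluorescence was read at ex 360/em 450 nm. Results are mean and SD of four independent experiments as percent of untreated control.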

[6] = Inhibition of HDAC in cell-free system
[7] = test system: U-937; assay: Cell cycle arrest in human U937 cells assessed as accumulation at G1 phase at 5 uM by propidium iodide staining based flow cytometry; format: functional; conditions: TDE = time-dependent effect
Summary of the method: (§2)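 U937 cells in RPMI with 10% FBS and antibiotics, kept at 200,000 cells/mL, exposed to compound at 5 µM (in DMSO). DNA content was read by flow cytometry and phases modelled with ModFit. Values are means of independent duplicates.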

[8] = test system: U-937; assay: Cell cycle arrest in human U937 cells assessed as accumulation at G1 phase at 5 uM after 30 hrs by propidium iodide staining based flow cytometry; format: functional; summary of the method: as §2
[9] = molecular target: Histone deacetylase 1 (Homo sapiens) (UniProt Q13547); assay: Inhibition of human recombinant GST-tagged HDAC1 expressed in Sf9 cells using Fluor de Lys as substrate at 5 uM after 0.5 hrs by fluorimetry
Histone deacetylase 1 (Homo sapiens), sequence (Q13547 whole entry): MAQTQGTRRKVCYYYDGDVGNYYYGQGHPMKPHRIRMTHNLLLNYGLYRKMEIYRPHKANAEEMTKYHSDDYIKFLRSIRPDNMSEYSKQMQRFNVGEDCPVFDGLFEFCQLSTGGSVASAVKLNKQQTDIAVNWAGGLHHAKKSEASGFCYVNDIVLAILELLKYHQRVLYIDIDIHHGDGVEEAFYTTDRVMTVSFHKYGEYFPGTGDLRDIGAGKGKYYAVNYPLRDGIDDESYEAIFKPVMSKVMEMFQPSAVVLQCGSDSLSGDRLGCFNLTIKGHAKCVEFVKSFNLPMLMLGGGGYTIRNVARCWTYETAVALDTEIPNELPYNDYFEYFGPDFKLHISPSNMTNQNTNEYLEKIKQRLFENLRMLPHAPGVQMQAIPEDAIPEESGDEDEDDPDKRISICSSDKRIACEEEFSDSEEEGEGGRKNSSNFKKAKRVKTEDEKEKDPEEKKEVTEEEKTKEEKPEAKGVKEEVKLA
Summary of the method: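 GST-HDAC1 was expressed in Sf9 cells via baculovirus and purified on glutathione beads. Enzyme was incubated with Fluor de Lys acetyl-lysine substrate ±5 µM compound for 0.5 h at 37 °C, followed by developer for 30 min. Fluorescence was read at ex 360/em 460 nm and reported as percent of control activity.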

[10] = molecular target: Histone deacetylase (Homo sapiens) (UniProt Q13547+O15379+Q9UBN7+Q92769+Q9UQL6+Q8WUI4+Q9BY41+Q96DB2+P56524+Q9UKV0+Q969S8); assay: Inhibition of HDAC1 in human U937 cells assessed a increase in histone H3 acetylation in human U937 cells at 5 uM after 24 hrs by Western blot analysis; format: cell-based; conditions: U-937
Summary of the method: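 U937 cells were treated 24 h at 5 µM, then lysed in Triton extraction buffer. Histones were acid-extracted with 0.2 M HCl overnight at 4 °C and protein was quantified by Bradford. 10 µg of histone extract was run on 15% polyacrylamide gels and immunoblotted with pan-acetyl-histone H3 antibody.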

[11] = test system: U-937; assay: Induction of apoptosis in human U937 cells assessed as caspase 3 activation at 5 uM after 40 hrs by FACS analysis; format: functional, cell-based; summary of the method: as §1
[12] = test system: U-937; assay: Cell cycle arrest in human U937 cells assessed as accumulation at G2/M phase at 5 uM after 30 hrs by propidium iodide staining based flow cytometry; format: functional; summary of the method: as §2
[13] = test system: U-937; assay: Cell cycle arrest in human U937 cells assessed as accumulation at G2/M phase at 5 uM after 48 hrs by propidium iodide staining based flow cytometry; format: functional; summary of the method: as §2
[14] = test system: U-937; assay: Cell cycle arrest in human U937 cells assessed as accumulation at G1 phase at 5 uM after 48 hrs by propidium iodide staining based flow cytometry; format: functional; summary of the method: as §2
[15] = test system: U-937; assay: Cell cycle arrest in human U937 cells assessed as accumulation at S phase at 5 uM after 48 hrs by propidium iodide staining based flow cytometry; format: functional; summary of the method: as §2

SMILES | inhibition [4] | inhibition [5] | inhibition [9] | Activity [10] | Activity [8] | other results
O=C(NCCSSCCNC(=O)/C(Cc1ccccc1)=N/O)/C(Cc1ccccc1)=N/O | inactive | Active | Active | Active | 80% | caspase 3 activation [3]: 30%
O=C(CCc1ccc(O)c(Br)c1)NCCSSCCNC(=O)CCc1ccc(O)c(Br)c1 | inactive | Active | inactive |  | 80% | Activity [11]: inactive
O=C(NCCSSCCNC(=O)/C(Cc1ccc(O)c(F)c1)=N/O)/C(Cc1ccc(O)c(F)c1)=N/O | inactive | Active | Active | Active | 80% | caspase 3 activation [3]: 30%
C=CC/C=C\C/C=C\CCCCCCCc1cccc(O)c1C(=O)O | Active |  |  |  |  | 
O=C(NCCSSCCNC(=O)/C(Cc1cccc(O)c1)=N/O)/C(Cc1cccc(O)c1)=N/O | inactive | Active | Active | Active | 80% | caspase 3 activation [3]: 30%
O=C(NCCSSCCNC(=O)/C(Cc1ccc(O)c(I)c1)=N/O)/C(Cc1ccc(O)c(I)c1)=N/O | inactive | Active | Active | Active | 80% | caspase 3 activation [3]: 30%
COCCNC(=O)/C(Cc1ccc(O)c(Br)c1)=N/O |  |  | inactive |  |  | 
Nc1ccccc1NC(=O)c1ccc(CNC(=O)OCc2cccnc2)cc1 |  |  |  |  | Active | 
O=C(CCCCCCC(=O)Nc1ccccc1)NO |  |  |  |  | Active | 
O=C(NCCCCCCNC(=O)/C(Cc1ccc(O)c(Br)c1)=N/O)/C(Cc1ccc(O)c(Br)c1)=N/O |  |  | inactive |  |  | 

More lines, main results first:

inhibition [4] | inhibition [5] | inhibition [9] | Activity [10] | SMILES | Activity [8] | other results
inactive | Active | Active |  | O=C(NCCSSCCNC(=O)/C(Cc1ccc(O)c(Br)c1)=N/O)/C(Cc1ccc(O)c(Br)c1)=N/O [PSAMMAPLIN A] | 60% | IC50 [1]: 18.6 nM; Activity [2]: Active; Activity [3]: Active; IC50 [6]: 4.2 nM; Activity [7]: tde
inactive | Active | inactive | Active | O=C(NCCSSCCNC(=O)/C(Cc1cc(Br)c(O)c(Br)c1)=N/O)/C(Cc1cc(Br)c(O)c(Br)c1)=N/O | 80% | Activity [11]: inactive
 |  | inactive |  | CSCCNC(=O)/C(Cc1ccc(O)c(Br)c1)=N/O |  | Activity [2]: Active
 |  | inactive |  | O=C1C=CC2(C=C1Br)CC(C(=O)NCCSSCCNC(=O)C1=NOC3(C=CC(=O)C(Br)=C3)C1)=NO2 (stereo not given) |  | Activity [12]: Active; Activity [3]: Active; Activity [13]: inactive; Activity [14]: inactive; Activity [15]: inactive
 |  | inactive |  | O=C(NCCCSSCCCNC(=O)/C(Cc1ccc(O)c(Br)c1)=N/O)/C(Cc1ccc(O)c(Br)c1)=N/O |  | 
 |  | inactive |  | O=C(NCCCCCSSCCCCCNC(=O)/C(Cc1ccc(O)c(Br)c1)=N/O)/C(Cc1ccc(O)c(Br)c1)=N/O |  | 
inactive | Active | Active | Active | O=C(NCCSSCCNC(=O)/C(Cc1ccc(O)c(Cl)c1)=N/O)/C(Cc1ccc(O)c(Cl)c1)=N/O | 80% | caspase 3 activation [3]: 30%
 |  | inactive |  | O=C(NCCCCCCSSCCCCCCNC(=O)/C(Cc1ccc(O)c(Br)c1)=N/O)/C(Cc1ccc(O)c(Br)c1)=N/O |  | 
 |  | inactive |  | O=C(NCCCCSSCCCCNC(=O)/C(Cc1ccc(O)c(Br)c1)=N/O)/C(Cc1ccc(O)c(Br)c1)=N/O |  | 
 |  | inactive |  | O=C(NCCO)/C(Cc1ccc(O)c(Br)c1)=N/O |  | 
inactive | Active | Active | Active | O=C(NCCSSCCNC(=O)/C(Cc1ccc(O)cc1)=N/O)/C(Cc1ccc(O)cc1)=N/O | 80% | caspase 3 activation [3]: 30%
 | Active |  |  | Cc1ccc(C(=O)Nc2ccc(S(=O)(=O)O)c3cc(S(=O)(=O)O)cc(S(=O)(=O)O)c23)cc1NC(=O)c1cccc(NC(=O)Nc2cccc(C(=O)Nc3cc(C(=O)Nc4ccc(S(=O)(=O)O)c5cc(S(=O)(=O)O)cc(S(=O)(=O)O)c45)ccc3C)c2)c1 |  | 
